Data taken from ChEMBL document CHEMBL1148976, “Hypoxia-inducible factor-1 activation by (-)-epicatechin gallate: potential adverse effects of cancer chemoprevention with high-dose green tea extracts” (J Nat Prod, 2004).
Calls of active or inactive are those of the source. No cut-off for these calls is given here.

Tests used:
T47D [1] = assay: Induction of HIF1 activation in human T47D cells under normoxic condition at 100 uM in presence of 300 uM iron(2); format: cell-based
Procedure, shortened: (§1)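 T47D cells transiently co-transfected by electroporation with pTK-HRE3-luc (50 μg mL−1) and pRL-TK (5 μg mL−1). Read-out is dual luciferase, with firefly normalized to Renilla. Incubation runs 16 h under normoxia. Iron salt or ascorbate is added with test compound (100 μM). Data come from one representative experiment in quadruplicate, mean ± SD, p <0.05 versus control.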

T47D [2] = assay: Induction of HIF1 activation in human T47D cells under normoxic condition at 100 uM in presence of 100 uM iron(2); format: cell-based; procedure, shortened: as §1
T47D [3] = assay: Induction of HIF1 activation in human T47D cells expressing pTK-HRE-luc gene under normoxic condition at 100 uM after 16 hrs by luciferase reporter assay relative to control; format: cell-based
Procedure, shortened: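 T47D cells transiently co-transfected by electroporation with pTK-HRE3-luc (50 μg mL−1) and pRL-TK (5 μg mL−1). Compound at 100 μM under normoxia (5% CO2:95% air, 37 °C) for 16 h. Dual luciferase read-out, firefly normalized to Renilla, expressed as fold over control. pGL3-Control transfected cells run as counter-check.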

[4] = target: Hypoxia inducible factors; HIF-1-alpha, HIF-2-alpha (Homo sapiens) (UniProt Q16665+Q99814); assay: Inhibition of hypoxia-induced HIF1 activation in human T47D cells expressing pTK-HRE-luc gene at 100 uM by luciferase reporter assay; format: cell-based
Procedure, shortened: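 T47D cells co-transfected by electroporation with pTK-HRE3-luc and pRL-TK. Compound at 100 μM, then hypoxia (1% O2). Dual luciferase read-out, firefly normalized to Renilla. Value is % inhibition of hypoxic HIF-1 activation. pGL3-Control reporter cells used as specificity control.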

T47D [5] = assay: Induction of VEGF mRNA expression in human T47D cells under normoxic condition at 100 uM after 16 hrs by RT-PCR; format: functional, cell-based
Procedure, shortened: (§2)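 T47D cells, pretreated 30 min, then 16 h under normoxia or hypoxia (1% O2). Total RNA extracted immediately after treatment, checked by absorbance and agarose gel. Target mRNA measured by quantitative real-time RT-PCR, normalized to 18S rRNA, relative expression by ΔΔCT method. Mean ± SD from one representative experiment in triplicate.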

T47D [6] = assay: Induction of GLUT1 mRNA expression in human T47D cells under normoxic condition at 100 uM after 16 hrs by RT-PCR; format: functional, cell-based; procedure, shortened: as §2
T47D [7] = assay: Induction of CDKN1A mRNA expression in human T47D cells under normoxic condition at 100 uM after 16 hrs by RT-PCR; format: functional, cell-based; procedure, shortened: as §2
T47D [8] = assay: Inhibition of hypoxia-induced VEGF mRNA expression in human T47D cells at 100 uM after 16 hrs by RT-PCR; format: functional, cell-based; procedure, shortened: as §2
T47D [9] = assay: Inhibition of hypoxia-induced GLUT1 mRNA expression in human T47D cells at 100 uM after 16 hrs by RT-PCR; format: functional, cell-based; procedure, shortened: as §2
[10] = target: Hypoxia-inducible factor 1-alpha (Homo sapiens) (UniProt Q16665); assay: Induction of HIF1alpha protein in human T47D cells under normoxic condition at 100 uM after 4 hrs by Western blot analysis; format: cell-based
Procedure, shortened: (§3)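 T47D cells (10 million per 100 mm plate, 10% FBS DMEM/F12) are plated and left overnight. Test compound, with or without iron salt, ascorbate or Trolox, is added for 30 min at 37 °C. Cells then stand 4 h under normoxia (5% CO2:95% air) or hypoxia (5% CO2:1% O2:94% N2). Nuclear extracts are probed for HIF-1α and HIF-1β by Western blot.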

[11] = target: Aryl hydrocarbon receptor nuclear translocator (Homo sapiens) (UniProt P27540); assay: Induction of HIF1beta protein in human T47D cells under normoxic condition at 100 uM after 4 hrs by Western blot analysis; format: cell-based; procedure, shortened: as §3
[12] = target: Hypoxia-inducible factor 1-alpha (Homo sapiens) (UniProt Q16665); assay: Inhibition of hypoxia-induced increase in HIF1alpha protein in human T47D cells at 100 uM after 4 hrs by Western blot analysis; format: cell-based; procedure, shortened: as §3
T47D [13] = assay: Increase in HIF1alpha mRNA expression in human T47D cells under normoxic condition at 100 uM after 16 hrs by RT-PCR; format: functional, cell-based; procedure, shortened: as §2
T47D [14] = assay: Decrease in hypoxia-induced HIF1alpha mRNA expression in human T47D cells at 100 uM after 16 hrs by RT-PCR; format: functional, cell-based; procedure, shortened: as §2
[15] = target: Hypoxia-inducible factor 1-alpha (Homo sapiens) (UniProt Q16665); assay: Induction of HIF1alpha protein in human T47D cells under normoxic condition at 100 uM after 4 hrs by Western blot analysis in presence of 300 uM iron(2); format: cell-based; procedure, shortened: as §3
[16] = target: Hypoxia-inducible factor 1-alpha (Homo sapiens) (UniProt Q16665); assay: Induction of HIF1alpha protein in human T47D cells under normoxic condition at 100 uM after 4 hrs by Western blot analysis in presence of 100 uM iron(2); format: cell-based; procedure, shortened: as §3
[17] = target: Aryl hydrocarbon receptor nuclear translocator (Homo sapiens) (UniProt P27540); assay: Induction of HIF1beta protein in human T47D cells under normoxic condition at 100 uM after 4 hrs by Western blot analysis in presence of 300 uM iron(2); format: cell-based; procedure, shortened: as §3
T47D [18] = assay: Induction of HIF1 activation in human T47D cells under normoxic condition at 100 uM in presence of 50 uM iron(3); format: cell-based; procedure, shortened: as §1
[19] = target: Hypoxia-inducible factor 1-alpha (Homo sapiens) (UniProt Q16665); assay: Induction of HIF1alpha protein in human T47D cells under normoxic condition at 100 uM after 4 hrs by Western blot analysis in presence of 150 uM iron(3); format: cell-based; procedure, shortened: as §3
T47D [20] = assay: Induction of HIF1 activation in human T47D cells under normoxic condition at 100 uM in presence of 150 uM iron(3); format: cell-based; procedure, shortened: as §1
[21] = target: Aryl hydrocarbon receptor nuclear translocator (Homo sapiens) (UniProt P27540); assay: Induction of HIF1beta protein in human T47D cells under normoxic condition at 100 uM after 4 hrs by Western blot analysis in presence of 150 uM iron(3); format: cell-based; procedure, shortened: as §3
T47D [22] = assay: Induction of HIF1 activation in human T47D cells under normoxic condition at 100 uM by luciferase reporter gene assay in presence of ascorbate; format: cell-based; procedure, shortened: as §1
[23] = target: Hypoxia-inducible factor 1-alpha (Homo sapiens) (UniProt Q16665); assay: Induction of HIF1alpha protein in human T47D cells under normoxic condition at 100 uM after 4 hrs by Western blot analysis in presence of ascorbate; format: cell-based; procedure, shortened: as §3
[24] = target: Aryl hydrocarbon receptor nuclear translocator (Homo sapiens) (UniProt P27540); assay: Induction of HIF1beta protein in human T47D cells under normoxic condition at 100 uM after 4 hrs by Western blot analysis in presence of ascorbate; format: cell-based; procedure, shortened: as §3
[25] = target: Hypoxia-inducible factor 1-alpha (Homo sapiens) (UniProt Q16665); assay: Induction of HIF1alpha protein in human T47D cells under normoxic condition at 100 uM after 4 hrs by Western blot analysis in presence of trolox; format: cell-based; procedure, shortened: as §3
[26] = Aqueous stability of the compound; format: physicochemical; details: buffer
Procedure, shortened: (§4)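 Compound added at 100 μM final in serum-free DMEM/F12 with Pen/Strep to medium with 5% FBS, with or without T47D cells, 30 min, then hypoxia (1% O2) 16 h. Other samples: cell-free medium with or without antibiotics. Conditioned medium extracted; normal-phase TLC on silica gel G with UV254 indicator, UV254 quenching read-out. Extraction control: compound mixed with medium immediately before extraction.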

[27] = Chemical stability in DMEM/F12 medium in presence of fetal calf serum; format: physicochemical; details: cattle; procedure, shortened: as §4

Chain of Aryl hydrocarbon receptor nuclear translocator (Homo sapiens) (P27540 whole entry): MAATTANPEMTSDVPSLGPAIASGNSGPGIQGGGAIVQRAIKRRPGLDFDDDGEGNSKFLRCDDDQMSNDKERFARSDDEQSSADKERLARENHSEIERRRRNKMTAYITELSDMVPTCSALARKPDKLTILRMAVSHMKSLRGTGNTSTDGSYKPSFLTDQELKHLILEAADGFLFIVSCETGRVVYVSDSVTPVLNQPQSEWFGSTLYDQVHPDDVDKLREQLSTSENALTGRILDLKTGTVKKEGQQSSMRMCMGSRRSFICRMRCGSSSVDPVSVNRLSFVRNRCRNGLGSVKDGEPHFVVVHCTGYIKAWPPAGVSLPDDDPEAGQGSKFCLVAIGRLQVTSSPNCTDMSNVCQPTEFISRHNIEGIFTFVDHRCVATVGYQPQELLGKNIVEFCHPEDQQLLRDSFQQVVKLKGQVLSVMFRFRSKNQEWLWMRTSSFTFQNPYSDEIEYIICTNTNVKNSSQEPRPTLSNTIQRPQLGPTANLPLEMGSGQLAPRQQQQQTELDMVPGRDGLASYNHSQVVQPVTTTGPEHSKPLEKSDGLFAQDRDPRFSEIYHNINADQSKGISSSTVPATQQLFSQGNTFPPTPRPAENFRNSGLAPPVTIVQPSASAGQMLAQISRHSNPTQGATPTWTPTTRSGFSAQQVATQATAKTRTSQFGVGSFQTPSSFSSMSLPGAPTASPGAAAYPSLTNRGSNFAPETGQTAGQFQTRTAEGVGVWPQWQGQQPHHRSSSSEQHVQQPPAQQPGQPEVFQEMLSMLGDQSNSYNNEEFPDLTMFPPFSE
Chain of Hypoxia-inducible factor 1-alpha (Homo sapiens) (Q16665 whole entry, looked up): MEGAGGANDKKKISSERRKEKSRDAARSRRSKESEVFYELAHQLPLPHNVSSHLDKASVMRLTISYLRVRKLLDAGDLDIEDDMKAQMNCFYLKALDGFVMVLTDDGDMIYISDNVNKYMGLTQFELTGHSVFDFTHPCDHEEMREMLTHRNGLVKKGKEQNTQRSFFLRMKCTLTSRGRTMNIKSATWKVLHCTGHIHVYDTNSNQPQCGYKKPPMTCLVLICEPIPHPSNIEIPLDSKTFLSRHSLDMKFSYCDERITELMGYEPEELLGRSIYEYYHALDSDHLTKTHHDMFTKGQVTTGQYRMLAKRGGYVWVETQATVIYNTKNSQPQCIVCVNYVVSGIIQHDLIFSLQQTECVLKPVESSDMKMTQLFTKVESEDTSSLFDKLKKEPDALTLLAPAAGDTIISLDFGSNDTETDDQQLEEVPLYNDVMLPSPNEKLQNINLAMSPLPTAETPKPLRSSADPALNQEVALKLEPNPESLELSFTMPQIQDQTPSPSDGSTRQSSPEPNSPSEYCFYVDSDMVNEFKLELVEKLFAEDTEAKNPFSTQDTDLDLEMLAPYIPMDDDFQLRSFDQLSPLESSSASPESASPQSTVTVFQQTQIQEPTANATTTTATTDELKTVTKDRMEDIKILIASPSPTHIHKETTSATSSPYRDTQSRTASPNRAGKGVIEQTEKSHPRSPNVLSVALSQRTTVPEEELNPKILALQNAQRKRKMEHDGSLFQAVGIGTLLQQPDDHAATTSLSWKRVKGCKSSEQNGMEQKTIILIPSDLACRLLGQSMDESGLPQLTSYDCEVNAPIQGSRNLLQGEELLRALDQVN

**Q.** With `CC(=O)N(O)CCCCCNC(=O)CCC(=O)N(O)CCCCCNC(=O)CCC(=O)N(O)CCCCCN` as the compound, how does the Activity (T47D [1]) read?
**A.** Its Activity is “inactive”.

**Q.** What about the Activity (T47D [2]) of the same compound?
**A.** Its Activity is “inactive”.

**Q.** For `O=C(O[C@@H]1Cc2c(O)cc(O)cc2O[C@@H]1c1ccc(O)c(O)c1)c1cc(O)c(O)c(O)c1`, which fold change (FC) (T47D [3]) is on record?
**A.** Its fold change (FC) is 16.8.

**Q.** And the inhibition [4]?
**A.** Its inhibition is 79%.

**Q.** What about the Activity (T47D [5]) of the same compound?
**A.** Its Activity is “Active”.

**Q.** And the Activity (T47D [6])?
**A.** The Activity was “Active”.

**Q.** And the Activity (T47D [7])?
**A.** Its Activity is “Active”.

**Q.** What about the Activity (T47D [8]) of the same compound?
**A.** The Activity was “inactive”.

**Q.** What about the Activity (T47D [9]) of the same compound?
**A.** Its Activity is “inactive”.

**Q.** And the Activity [10]?
**A.** The Activity was “Active”.

**Q.** And the Activity [11]?
**A.** The Activity was “inactive”.

**Q.** What about the Activity [12] of the same compound?
**A.** The Activity was “Active”.

**Q.** And the Activity (T47D [13])?
**A.** Its Activity is “inactive”.

**Q.** What about the Activity (T47D [14]) of the same compound?
**A.** The Activity was “inactive”.

**Q.** And the Activity (T47D [1])?
**A.** Its Activity is “inactive”.

**Q.** And the Activity [15]?
**A.** Its Activity is “inactive”.

**Q.** What about the Activity [16] of the same compound?
**A.** Its Activity is “inactive”.

**Q.** And the Activity [17]?
**A.** Its Activity is “Active”.

**Q.** What about the Activity (T47D [18]) of the same compound?
**A.** The Activity was “inactive”.

**Q.** What about the Activity [19] of the same compound?
**A.** The Activity was “inactive”.

**Q.** And the Activity (T47D [20])?
**A.** The Activity was “inactive”.

**Q.** And the Activity [21]?
**A.** Its Activity is “Active”.

**Q.** What about the Activity (T47D [22]) of the same compound?
**A.** Its Activity is “inactive”.

**Q.** What about the Activity [23] of the same compound?
**A.** Its Activity is “inactive”.

**Q.** And the Activity [24]?
**A.** Its Activity is “Active”.

**Q.** And the Activity [25]?
**A.** The Activity was “Active”.

**Q.** For `O=C(O[C@@H]1Cc2c(O)cc(O)cc2O[C@@H]1c1cc(O)c(O)c(O)c1)c1cc(O)c(O)c(O)c1` [EPIGALOCATECHIN GALLATE], which fold change (FC) (T47D [3]) is on record?
**A.** Its fold change (FC) is 3.6.

**Q.** And the Activity [4]?
**A.** Its Activity is “inactive”.

**Q.** And the Stability [26]?
**A.** Its Stability is “Unstable”.

**Q.** What about the Stability [27] of the same compound?
**A.** Its Stability is “Unstable”.

**Q.** For `Cc1c(C)c2c(c(C)c1O)CCC(C)(C(=O)O)O2` (configuration not stated), which Activity [10] is on record?
**A.** The Activity was “inactive”.

**Q.** And the Activity [11]?
**A.** The Activity was “inactive”.
